Data taken from ChEMBL document CHEMBL1938274, “Discovery of potent and specific CXCR3 antagonists” (Bioorg Med Chem Lett, 2012).

Legend:
[1] = tested on: PBL; assay: Toxicity in human PBL assessed as chromosomal aberrations at 7.81 to 1000 ug/mL; format: cell-based
Method in brief: (§1)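 Cultured human peripheral blood lymphocytes exposed at 7.81–1000 μg/mL, with and without S9 metabolic activation; chromosomal aberrations scored.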

[2] = target: T1, C-X-C chemokine receptor type 3 (Homo sapiens, UniProt P49682); assay: Displacement of [125I]-IP-10 from CXCR3 in presence of 100% human serum
T1 sequence (P49682 whole entry): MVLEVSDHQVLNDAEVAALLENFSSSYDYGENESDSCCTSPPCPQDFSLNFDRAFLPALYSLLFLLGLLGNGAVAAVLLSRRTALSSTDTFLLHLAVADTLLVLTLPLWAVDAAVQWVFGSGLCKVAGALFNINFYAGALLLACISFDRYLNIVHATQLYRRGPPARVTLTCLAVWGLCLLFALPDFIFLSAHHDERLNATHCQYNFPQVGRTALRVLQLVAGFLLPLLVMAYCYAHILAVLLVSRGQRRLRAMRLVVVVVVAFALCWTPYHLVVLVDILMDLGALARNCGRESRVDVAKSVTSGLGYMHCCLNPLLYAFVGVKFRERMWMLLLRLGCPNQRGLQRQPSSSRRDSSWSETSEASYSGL

[3] = target: T1, C-X-C chemokine receptor type 3; assay: Displacement of [125I]-IP-10 from CXCR3
[4] = tested on: PBL; assay: Toxicity in human PBL assessed as chromosomal aberrations at 7.81 to 1000 ug/mL in the presence of S9; format: cell-based; method in brief: as §1
[5] = tested on: Blood; assay: Drug level in C57BL/6 mouse blood at 1 mg/kg, sc after 1 hr; format: ADME, organism-based; design: dose 1 mg/kg, route subcutaneous; settings: in vivo
Method in brief: (§2)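 C57BL/6 mice given bleomycin intra-tracheally and dosed subcutaneously by osmotic mini-pump for 6 days; plasma collected to measure drug level, reported 1 h post dose.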

[6] = tested on: Blood; assay: Drug level in C57BL/6 mouse blood at 10 mg/kg, sc after 1 hr; format: ADME, organism-based; design: dose 10 mg/kg, route subcutaneous; settings: in vivo; method in brief: as §2
[7] = target: T2, C-X-C chemokine receptor type 3 (Mus musculus, UniProt O88410); assay: Receptor occupancy of CXCR3 in mouse whole blood assessed as inhibition of ITAC binding by fluorescence quenching based FACS analysis
T2 sequence (O88410 whole entry): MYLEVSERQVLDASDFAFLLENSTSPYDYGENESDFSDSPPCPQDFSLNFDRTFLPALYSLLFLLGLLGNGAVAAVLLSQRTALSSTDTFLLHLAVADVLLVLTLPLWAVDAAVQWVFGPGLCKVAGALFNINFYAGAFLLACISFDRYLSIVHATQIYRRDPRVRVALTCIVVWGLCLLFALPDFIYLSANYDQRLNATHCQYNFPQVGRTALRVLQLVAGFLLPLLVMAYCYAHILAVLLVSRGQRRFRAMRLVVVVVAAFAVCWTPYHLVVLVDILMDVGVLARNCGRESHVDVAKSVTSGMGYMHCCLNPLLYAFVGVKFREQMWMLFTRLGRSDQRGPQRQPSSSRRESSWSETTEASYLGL

[8] = Clearance in Beagle dog at 0.5 mg/kg, iv; format: ADME, organism-based, Canis lupus familiaris; design: dose 0.5 mg/kg, route intravenous; settings: in vivo
Method in brief: (§3)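 Single intravenous dose in 10% N,N-dimethylacetamide, 10% ethanol, 30% propylene glycol, 50% water: 1 mg/kg mouse; 0.5 mg/kg rat, beagle dog, cynomolgus monkey. Plasma clearance also given as percent of hepatic blood flow.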

[9] = Apparent oral bioavailability in cynomolgus monkey at 2 mg/kg; format: ADME, organism-based, Macaca fascicularis; settings: in vivo, read-out: Fapp
[10] = Apparent oral bioavailability in mouse at 5 mg/kg; format: ADME, organism-based; settings: in vivo, read-out: Fapp
[11] = Clearance in mouse at 1 mg/kg, iv; format: ADME, organism-based; design: dose 1 mg/kg, route intravenous; settings: in vivo; method in brief: as §3
[12] = Clearance in cynomolgus monkey at 0.5 mg/kg, iv; format: ADME, organism-based, Macaca fascicularis; design: dose 0.5 mg/kg, route intravenous; settings: in vivo; method in brief: as §3
[13] = Apparent oral bioavailability in Beagle dog at 2 mg/kg; format: ADME, organism-based, Canis lupus familiaris; settings: in vivo, read-out: Fapp
[14] = target: T3, Cytochrome P450 3A4 (Homo sapiens, UniProt P08684); assay: Time dependent inhibition of CYP3A4; format: ADME
T3 sequence (P08684 whole entry): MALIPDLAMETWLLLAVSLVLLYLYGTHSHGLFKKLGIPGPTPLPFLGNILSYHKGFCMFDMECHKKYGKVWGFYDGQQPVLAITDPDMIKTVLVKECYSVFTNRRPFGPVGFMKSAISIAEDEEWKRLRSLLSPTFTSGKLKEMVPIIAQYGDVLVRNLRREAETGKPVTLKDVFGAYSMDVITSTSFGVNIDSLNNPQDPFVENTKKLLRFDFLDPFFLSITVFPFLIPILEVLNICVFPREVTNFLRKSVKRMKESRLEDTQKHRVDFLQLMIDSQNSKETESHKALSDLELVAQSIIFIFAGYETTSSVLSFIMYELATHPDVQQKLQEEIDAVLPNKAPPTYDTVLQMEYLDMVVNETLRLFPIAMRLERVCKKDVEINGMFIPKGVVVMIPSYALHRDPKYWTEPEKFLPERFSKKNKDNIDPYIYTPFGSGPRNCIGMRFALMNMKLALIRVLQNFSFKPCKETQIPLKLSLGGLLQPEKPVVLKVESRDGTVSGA

[15] = Volume of distribution at steady state in rat at 0.5 mg/kg, iv; format: ADME, organism-based; design: dose 0.5 mg/kg, route intravenous; settings: in vivo, read-out: Vdss; method in brief: as §3
[16] = Mean residence time in Beagle dog at 0.5 mg/kg, iv; format: ADME, organism-based, Canis lupus familiaris; design: dose 0.5 mg/kg, route intravenous; settings: in vivo; method in brief: as §3
[17] = Volume of distribution at steady state in mouse at 1 mg/kg, iv; format: ADME, organism-based; design: dose 1 mg/kg, route intravenous; settings: in vivo, read-out: Vdss; method in brief: as §3
[18] = Volume of distribution at steady state in Beagle dog at 0.5 mg/kg, iv; format: ADME, organism-based, Canis lupus familiaris; design: dose 0.5 mg/kg, route intravenous; settings: in vivo, read-out: Vdss; method in brief: as §3
[19] = Volume of distribution at steady state in cynomolgus monkey at 0.5 mg/kg, iv; format: ADME, organism-based, Macaca fascicularis; design: dose 0.5 mg/kg, route intravenous; settings: in vivo, read-out: Vdss; method in brief: as §3
[20] = Mean residence time in rat at 0.5 mg/kg, iv; format: ADME, organism-based; design: dose 0.5 mg/kg, route intravenous; settings: in vivo; method in brief: as §3
[21] = Clearance in rat at 0.5 mg/kg, iv; format: ADME, organism-based; design: dose 0.5 mg/kg, route intravenous; settings: in vivo; method in brief: as §3
[22] = Mean residence time in cynomolgus monkey at 0.5 mg/kg, iv; format: ADME, organism-based, Macaca fascicularis; design: dose 0.5 mg/kg, route intravenous; settings: in vivo; method in brief: as §3
[23] = Apparent oral bioavailability in rat at 2 mg/kg; format: ADME, organism-based; settings: in vivo, read-out: Fapp
[24] = Mean residence time in mouse at 1 mg/kg, iv; format: ADME, organism-based; design: dose 1 mg/kg, route intravenous; settings: in vivo; method in brief: as §3
[25] = Permeability of the compound at pH 5 to 7.4 by PAMPA; format: ADME; settings: read-out: permeability
Method in brief: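 PAMPA permeability measured across pH 5 to 7.4.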

[26] = target: Cytochrome P450 2D6 (Homo sapiens, UniProt P10635); assay: Inhibition of CYP2D6; format: ADME
Cytochrome P450 2D6, sequence (P10635 whole entry): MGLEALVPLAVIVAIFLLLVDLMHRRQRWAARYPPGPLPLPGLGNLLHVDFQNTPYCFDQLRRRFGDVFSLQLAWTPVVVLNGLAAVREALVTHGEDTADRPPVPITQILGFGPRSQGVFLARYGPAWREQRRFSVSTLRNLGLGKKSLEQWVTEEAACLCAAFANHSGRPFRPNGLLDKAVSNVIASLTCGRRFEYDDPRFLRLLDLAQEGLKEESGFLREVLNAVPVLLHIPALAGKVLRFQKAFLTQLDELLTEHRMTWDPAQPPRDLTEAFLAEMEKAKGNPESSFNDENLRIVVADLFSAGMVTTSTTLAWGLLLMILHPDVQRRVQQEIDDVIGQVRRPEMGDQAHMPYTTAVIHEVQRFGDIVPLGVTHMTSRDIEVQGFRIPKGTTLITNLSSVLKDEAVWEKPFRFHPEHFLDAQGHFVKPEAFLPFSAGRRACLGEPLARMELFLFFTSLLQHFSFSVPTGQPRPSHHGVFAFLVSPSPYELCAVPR

[27] = target: T3, Cytochrome P450 3A4; assay: Inhibition of CYP3A4; format: ADME

Row | SMILES | Activity [1] | IC50 [2] [nM] | IC50 [3] [nM] | Activity [4] | further results
1 | C[C@H](c1nc2ccccn2c(=O)c1-c1ccc(C#N)cc1)N(CC1CCS(=O)(=O)CC1)C(=O)Cc1ccc(OC(F)(F)F)cc1 | Toxic | 22 | 6 | Toxic | –
2 | CCOc1ccc(-n2c([C@@H](C)N(Cc3cccnc3)C(=O)Cc3ccc(OC(F)(F)F)cc3)nc3ncccc3c2=O)cc1 | – | – | – | – | Drug uptake [5]: 0.16 µM; Drug uptake [6]: 2.3 mg/kg; IC50 [7]: 1900 nM
3 | C[C@H](c1nc2ncccc2c(=O)n1-c1ccc(C#N)cc1)N(CC1CCS(=O)(=O)CC1)C(=O)Cc1ccc(F)c(C(F)(F)F)c1 | Non-toxic | 12 | 8 | Non-toxic | clearance [8]: 8.33 mL/min/kg; bioavailability [9]: 1%; bioavailability [10]: 17%; clearance [11]: 8.17 mL/min/kg; clearance [12]: 21.7 mL/min/kg; bioavailability [13]: 1.6%
4 | CCS(=O)(=O)CCN(C(=O)Cc1ccc(F)c(C(F)(F)F)c1)[C@H](C)c1nc2ccccn2c(=O)c1-c1ccc(O)cc1 | – | – | – | – | TDI [14]: Active
5 | C[C@H](c1nc2ncccc2c(=O)n1-c1ccc(F)cc1)N(CC1CCS(=O)(=O)CC1)C(=O)Cc1ccc(F)c(C(F)(F)F)c1 | Non-toxic | 17 | 7 | Non-toxic | clearance [8]: 14.8 mL/min/kg; bioavailability [9]: 51%; bioavailability [10]: 59%; Vd [15]: 5 L/kg; clearance [11]: 5.67 mL/min/kg; MRT [16]: 1.5 h; clearance [12]: 5.67 mL/min/kg; Vd [17]: 0.73 L/kg; Vd [18]: 1.3 L/kg; Vd [19]: 2.2 L/kg; MRT [20]: 2.4 h; clearance [21]: 35 mL/min/kg; MRT [22]: 6.4 h; bioavailability [13]: > 100%; bioavailability [23]: > 100%; MRT [24]: 2.1 h
6 | CCS(=O)(=O)CCN(C(=O)Cc1ccc(C(F)(F)F)c(F)c1)[C@H](C)c1nc2ncccc2c(=O)n1-c1ccc(F)cc1 | Non-toxic | 58 | 47 | Non-toxic | Papp [25]: 0.8 ×10⁻⁶ cm/s
7 | CCS(=O)(=O)CCN(C(=O)Cc1ccc(F)c(C(F)(F)F)c1)[C@H](C)c1nc2ccccn2c(=O)c1-c1ccc(C#N)cc1 | Toxic | – | – | Toxic | –
8 | C[C@H](c1nc2ncccc2c(=O)n1-c1ccc(Cl)cc1)N(CC1CCS(=O)(=O)CC1)C(=O)Cc1ccc(C(F)(F)F)c(F)c1 | Non-toxic | 13 | – | Non-toxic | IC50 [26]: > 10000 nM; IC50 [27]: > 10000 nM
9 | CCS(=O)(=O)CCN(C(=O)Cc1ccc(F)c(C(F)(F)F)c1)[C@H](C)c1nc2ncccc2c(=O)n1-c1ccc(F)cc1 | Non-toxic | 50 | 42 | Non-toxic | –
10 | CCOc1ccc(-n2c([C@@H](C)N(CCS(=O)(=O)CC)C(=O)Cc3ccc(F)c(C(F)(F)F)c3)nc3ncccc3c2=O)cc1 | – | – | – | – | TDI [14]: Not Active
11 | CCS(=O)(=O)CCN(C(=O)Cc1ccc(F)c(C(F)(F)F)c1)[C@H](C)c1nc2ncccc2c(=O)n1-c1ccc(Cl)cc1 | Non-toxic | 22 | 6 | Non-toxic | –
12 | CCOc1ccc(-c2c([C@@H](C)N(CCS(=O)(=O)CC)C(=O)Cc3ccc(F)c(C(F)(F)F)c3)nc3ncccn23)cc1 | – | – | – | – | TDI [14]: Not Active
13 | CCOc1ccc(-n2c([C@@H](C)N(Cc3ccc[n+]([O-])c3)C(=O)Cc3ccc(OC(F)(F)F)cc3)nc3ncccc3c2=O)cc1 | – | 14 | 7 | – | –
14 | CCS(=O)(=O)CCN(C(=O)Cc1ccc(F)c(C(F)(F)F)c1)[C@H](C)c1nc2ncccc2c(=O)n1-c1ccc(C#N)cc1 | Toxic | – | – | Toxic | clearance [8]: 16.7 mL/min/kg; bioavailability [9]: 13%; bioavailability [10]: 17%; clearance [11]: 5.83 mL/min/kg; MRT [16]: 1.2 h; clearance [12]: 12.3 mL/min/kg; MRT [22]: 1.7 h; bioavailability [13]: 69%; MRT [24]: 0.7 h
15 | CCS(=O)(=O)CCN(C(=O)Cc1ccc(C(F)(F)F)c(F)c1)[C@H](C)c1nc2ncccc2c(=O)n1-c1ccc(Cl)cc1 | Non-toxic | 21 | 7 | Non-toxic | –
16 | CCS(=O)(=O)CCN(C(=O)Cc1ccc(C(F)(F)F)c(F)c1)[C@H](C)c1nc2ncccc2c(=O)n1-c1ccc(C#N)cc1 | Toxic | – | – | Toxic | –
17 | C[C@H](c1nc2ncccc2c(=O)n1-c1ccc(C#N)cc1)N(CCS(C)(=O)=O)C(=O)Cc1ccc(F)c(C(F)(F)F)c1 | Toxic | 29 | 13 | Toxic | –
18 | C[C@H](c1nc2ncccc2c(=O)n1-c1ccc(O)cc1)N(Cc1cccnc1)C(=O)Cc1ccc(OC(F)(F)F)cc1 | – | 4.1 | 816 | – | –
19 | C[C@H](c1nc2ncccc2c(=O)n1-c1ccc(C#N)cc1)N(CC1CCS(=O)(=O)CC1)C(=O)Cc1ccc(C(F)(F)F)c(F)c1 | Toxic | 15 | 7 | Toxic | –
20 | C[C@H](c1nc2ncccc2c(=O)n1-c1ccc(F)cc1)N(CC1CCS(=O)(=O)CC1)C(=O)Cc1ccc(C(F)(F)F)c(F)c1 | Non-toxic | 22 | 7 | Non-toxic | –
21 | CCS(=O)(=O)CCN(C(=O)Cc1ccc(F)c(C(F)(F)F)c1)[C@H](C)c1nc2ncccn2c1-c1ccc(O)cc1 | – | – | – | – | TDI [14]: Active
22 | CCOc1ccc(-c2c([C@@H](C)N(CCS(=O)(=O)CC)C(=O)Cc3ccc(F)c(C(F)(F)F)c3)nc3ccccn3c2=O)cc1 | – | – | – | – | TDI [14]: Not Active
